We go through 4 compounds from paper PMC7035113 (Nature, 2020).

Square brackets hold non-standard residues; d marks the D form. Ends that are not written are not given here. Peptide text beside a SMILES is read from it. pT = C[C@@H](OP(=O)(O)O)[C@H](N)C(=O)O

The assay addresses T1, SA2-SCC1 (Homo sapiens, UniProt O60216+Q8N3U4).
T1 sequence (Q8N3U4 80-1060): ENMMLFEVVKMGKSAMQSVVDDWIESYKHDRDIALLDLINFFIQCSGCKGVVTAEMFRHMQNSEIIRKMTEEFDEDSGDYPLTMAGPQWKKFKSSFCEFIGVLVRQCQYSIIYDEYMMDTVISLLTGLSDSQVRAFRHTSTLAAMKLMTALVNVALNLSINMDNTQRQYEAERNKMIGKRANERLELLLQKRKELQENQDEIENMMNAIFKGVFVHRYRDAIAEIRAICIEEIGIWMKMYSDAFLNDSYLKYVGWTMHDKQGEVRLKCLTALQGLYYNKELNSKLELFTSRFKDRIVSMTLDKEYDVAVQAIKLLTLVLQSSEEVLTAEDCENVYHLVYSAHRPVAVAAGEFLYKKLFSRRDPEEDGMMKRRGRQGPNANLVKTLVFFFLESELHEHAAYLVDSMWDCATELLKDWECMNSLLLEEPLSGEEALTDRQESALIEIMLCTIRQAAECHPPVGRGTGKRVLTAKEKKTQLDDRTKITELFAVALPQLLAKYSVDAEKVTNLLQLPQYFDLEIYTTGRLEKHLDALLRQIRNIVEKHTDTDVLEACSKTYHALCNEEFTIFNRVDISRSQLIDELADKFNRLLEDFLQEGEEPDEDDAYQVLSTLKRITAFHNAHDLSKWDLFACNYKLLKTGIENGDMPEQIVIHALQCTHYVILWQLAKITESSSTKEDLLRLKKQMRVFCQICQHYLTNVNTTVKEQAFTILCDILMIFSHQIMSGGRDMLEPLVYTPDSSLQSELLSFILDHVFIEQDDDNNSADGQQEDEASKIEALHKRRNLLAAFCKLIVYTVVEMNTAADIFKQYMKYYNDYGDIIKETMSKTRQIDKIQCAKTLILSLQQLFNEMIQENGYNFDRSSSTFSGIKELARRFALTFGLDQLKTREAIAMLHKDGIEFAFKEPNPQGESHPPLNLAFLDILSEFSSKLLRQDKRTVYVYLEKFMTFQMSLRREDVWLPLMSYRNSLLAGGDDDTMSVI
T1 sequence (O60216 281-420): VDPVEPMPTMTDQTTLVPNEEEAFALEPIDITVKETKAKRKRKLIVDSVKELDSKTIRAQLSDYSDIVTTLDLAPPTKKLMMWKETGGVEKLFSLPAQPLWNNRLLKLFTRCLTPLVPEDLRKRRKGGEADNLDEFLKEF
The assay is described as follows: Isothermal titration calorimetry. Conditions: ITC, 25°C, one site binding model. Summed up: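 Recombinant SA2-SCC1 from E. coli BL21(DE3), purified by Co2+ IMAC, MonoQ and Superdex 200. Protein and peptides were dialysed overnight at 4°C against 20 mM Tris pH 7.7, 150 mM NaCl, 0.5 mM TCEP. 50 μM SA2-SCC1 was placed in the cell and titrated with 500 μM peptide in 16 injections. Data were fitted to a one-site model; titrations were repeated three times.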

For “DVKLEFFGFEDHETGGDEGGSGSSNYKIKYFGFDDLSESED [Wapl 423-463]”, the “N (binding stoichiometry)” value came to 0.62, the TΔS is reported as -0.54 kcal/mol, the ΔG is recorded as -6.11 kcal/mol and the ΔH is listed as -6.66 kcal/mol.
The corresponding values for SNDAYNFNLEE [Shugoshin 331-341] are 0.83, -4.02 kcal/mol, -6.64 kcal/mol and -10.67 kcal/mol.
The corresponding values for NYKIKYFGFDDLSESE [Wapl 447-462] are 1.00, -1.20 kcal/mol, -5.60 kcal/mol and -6.81 kcal/mol.
The corresponding values for `CC(C)C[C@H](NC(=O)[C@H](CC(N)=O)NC(=O)[C@H](Cc1ccccc1)NC(=O)[C@H](CC(N)=O)NC(=O)[C@H](Cc1ccc(O)cc1)NC(=O)[C@H](C)NC(=O)[C@H](CC(=O)O)NC(=O)[C@H](CC(N)=O)NC(=O)[C@@H](N)CO)C(=O)N[C@@H](CCC(=O)O)C(=O)N[C@@H](CCC(=O)O)C(=O)NCC(=O)N[C@H](C(=O)N[C@@H](Cc1c[nH]cn1)C(=O)N[C@@H](CC(C)C)C(=O)N[C@H](C(=O)N1CCC[C@H]1C(=O)N[C@@H](Cc1ccccc1)C(=O)N[C@@H](CCCNC(=N)N)C(=O)O)[C@@H](C)OP(=O)(O)O)C(C)C` [Shugoshin 331-349 (pT346), reference compound] (H-SNDAYNFNLEEGVHL[pT]PFR-OH; N-terminus and C-terminus assumed) are 0.89, -12.30 kcal/mol, -7.69 kcal/mol and -20.00 kcal/mol.
